INS-1E rescue: preserves ATP levels in cytokine-treated INS-1E cells; INS-1E cytokine-induced death, ATP luminescence, 48 h; normalised: neutral wells 0, positive control 100; protection from cytokine-induced ATP loss, % at 10 µM; 20,000 tested, 0.1% active; AID 488910;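 active = mean replicate protection from cytokine-induced ATP loss at least 50% and at least 75% of replicates each reaching 50%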
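Assay system: INS-1E rat insulinoma cells. Amount: 8000 cells per well. Medium: phenol-red-free RPMI with 5% fetal bovine serum. Reagent: IL-1β, TNF-α and IFN-γ cytokine mix. Doses: one compound concentration, pin transfer. Schedule: 48 h co-treatment, 10 min post-lysis read. Detection: CellTiter-Glo luminescence measuring cellular ATP.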
T cruzi intra: intracellular Trypanosoma cruzi inhibition; 22,000 tested, 4.9% active; intracellular Trypanosoma cruzi in host cells, plate reader; activity score (inhibition), % at 5.01 µM; in the data active = activity score above about 55%;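 also: parasites and compound incubated about four days before reading; 0% = median of neutral control wells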
A1 apoptosis 2: compounds inhibiting A1, read as caspase activation; MEF A1-2A-BIM cells, caspase-Glo luminescence, 3 h; percent of clofoctol response, DMSO zero; caspase activation, % (no concentration beside the values); 24,000 tested, under 10 active; AID 2465; in the data active = caspase activation above about 5.9%
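System: mouse embryonic fibroblasts co-expressing A1 and BIM (A1-2A-BIM), primed for A1 dependence; amount: 2500 cells/well; doses: 50 nL pinned compound; schedule: cells settled overnight, compound exposure 3 h at 37 °C, 5% CO2; detection: Caspase-Glo 3/7 luminescence, 1 h at room temperature; read-out: Caspase-3/7 activation, seen as rise in luminescence signal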
* hit, by the source's call; ? = inconclusive; / = not tested or not shown. Many of the other results were omitted from the sample, so hits are more common in it than they were.

SMILES	INS-1E rescue	T cruzi intra	A1 apoptosis 2
COCCOC(=O)N1C(=O)[C@@]2(c3cc(C#CC4(O)CCCCCC4)ccc31)[C@H](C(=O)NC[C@H](O)c1ccccc1)[C@H]1C(=O)O[C@H](c3ccccc3)[C@H](c3ccccc3)N1[C@@H]2c1ccccc1OCCO	/	/	0
C[C@@H]1CN([C@@H](C)CO)C(=O)c2cccc(NC(=O)CCCCCC(=O)Nc3ccccc3N)c2O[C@@H]1CN(C)Cc1ccc(Oc2ccccc2)cc1	14	59*	/
COc1ccc(CN(C)C[C@@H]2Oc3c(NC(=O)c4nc5ccccc5s4)cccc3C(=O)N([C@@H](C)CO)C[C@H]2C)cc1	-15	47	-1
C[C@H]1CN([C@@H](C)CO)C(=O)Cc2cc(NC(=O)Nc3cccc4ccccc34)ccc2O[C@@H]1CN(C)Cc1ccccc1	-16	58*	/
COc1ccc(NC(=O)Nc2ccc3c(c2)CC(=O)N([C@H](C)CO)C[C@@H](C)[C@H](CN(C)Cc2ccc(Cl)c(Cl)c2)O3)cc1	-29	?	/
C[C@H](CO)N1C[C@H](C)[C@H](CN(C)Cc2cccc(C(F)(F)F)c2)Oc2ncc(-c3ccc(F)cc3)cc2C1=O	/	59*	/
C[C@@H]1CN([C@@H](C)CO)C(=O)c2cccc(NC(=O)Nc3ccccc3)c2O[C@H]1CN(C)Cc1ccc(Oc2ccccc2)cc1	-25	76*	-1
C[C@H](CO)N1C[C@H](C)[C@H](CN(C)C)Oc2ncc(-c3cc4ccccc4o3)cc2C1=O	/	85*	0
Cc1noc(C)c1S(=O)(=O)Nc1ccc2c(c1)C(=O)N([C@@H](C)CO)C[C@@H](C)[C@@H](CN(C)Cc1ccc(Cl)c(Cl)c1)O2	-4	50	/
O=C(NN=C1CCCCCCC1)c1ccccc1O	-3	-21	/
C[C@@H]1CN([C@H](C)CO)C(=O)c2cc(NS(=O)(=O)c3ccccc3)ccc2O[C@@H]1CN(C)Cc1ccc(-c2ccccc2)cc1	-28	66*	-2
C[C@@H]1CN([C@@H](C)CO)C(=O)c2cc(NC(=O)Nc3cccc4ccccc34)ccc2O[C@H]1CN(C)S(=O)(=O)c1cn(C)cn1	1	1	2
COc1cc(/C=N/NC(=O)c2cccc(C(=O)NO)c2)c([N+](=O)[O-])cc1OC	0	-5	/
O=C(CCCCCC(=O)Nc1ccccc1O)N/N=C/c1cc(Br)c(O)c(Br)c1	3	-3	/
C[C@H](CO)N1C[C@H](C)[C@H](CN(C)Cc2ccc(Oc3ccccc3)cc2)Oc2ccc(NC(=O)CCC(F)(F)F)cc2CC1=O	-16	22	/
COc1ccc(S(=O)(=O)Nc2ccc3c(c2)C(=O)N([C@H](C)CO)C[C@H](C)[C@H](CN(C)Cc2ccc(Cl)c(Cl)c2)OCCCC[C@@H](C)O3)cc1	-8	57*	/
O=C(CCCCCC(=O)Nc1ccccc1O)N/N=C/c1ccc2c(c1)CCO2	-5	3	-1
C[C@@H]1CN([C@@H](C)CO)C(=O)Cc2cc(NC(=O)Nc3ccc(F)cc3)ccc2O[C@@H]1CN(C)Cc1ccc(C(=O)Nc2ccccc2N)cc1	-6	63*	/
O=C(CCCCCCC(=O)Nc1ccccc1O)N/N=C/c1ccccc1Br	0	1	/
C[C@@H]1CN([C@H](C)CO)C(=O)c2cccc(NC(=O)c3ccc(-c4nccs4)cc3)c2O[C@H]1CN(C)Cc1ccc(C(=O)Nc2ccccc2N)cc1	3	44	0
C[C@@H]1CN([C@H](C)CO)C(=O)Cc2cc(N(C)C)ccc2O[C@H]1CN(C)Cc1ccc(C(=O)Nc2ccccc2N)cc1	18	69*	/
O=C(N/N=C/c1ccc(OCc2ccccc2)cc1O)c1ccccn1	/	/	-8
COc1ccc(S(=O)(=O)Nc2ccc3c(c2)C(=O)N([C@@H](C)CO)C[C@H](C)[C@@H](CN(C)C(=O)Nc2ccc(C(F)(F)F)cc2)OCCCC[C@@H](C)O3)cc1	/	/	-1
C=CCNC(=O)[C@H]1[C@@H]2C(=O)O[C@@H](c3ccccc3)[C@@H](c3ccccc3)N2[C@@H](c2ccccc2OCCO)[C@]12C(=O)Nc1ccc(C#CCNC(N)=O)cc12	/	/	-1
Cc1ccc(S(=O)(=O)Nc2ccc3c(c2)CC(=O)N([C@H](C)CO)C[C@H](C)[C@H](CN(C)S(=O)(=O)c2ccccc2)O3)cc1	5	-7	0
SMILES	INS-1E rescue	T cruzi intra	A1 apoptosis 2
O=C(N1CCOCC1)[C@@]1(CCS(=O)(=O)c2ccccc2)COC(c2ccc(OCCCO)cc2)=N1	/	/	0
C[C@H](CO)N1C[C@H](C)[C@H](CN(C)Cc2cccc(C(F)(F)F)c2)Oc2ncc(-c3cccc(F)c3)cc2C1=O	/	65*	0
C=CCOc1ccccc1/C=N/NC(=O)c1cccc(C(=O)NO)c1	7	-18	/
COc1ccc(NC(=O)Nc2ccc3c(c2)CC(=O)N([C@@H](C)CO)C[C@@H](C)[C@@H](CN(C)Cc2ccc(C(=O)Nc4ccccc4N)cc2)O3)cc1	-18	60*	1
C[C@H]1CN([C@@H](C)CO)C(=O)c2cccc(NC(=O)Nc3ccc(F)cc3)c2O[C@H]1CN(C)Cc1ccc(C(=O)Nc2ccccc2N)cc1	-17	59*	/
O=C(NO)c1ccc(C(=O)N/N=C/c2c[nH]c3ccccc23)cc1	8	-3	/
C[C@H](CO)N1C[C@H](C)[C@@H](CN(C)Cc2ccc(C(F)(F)F)cc2)Oc2ccc(NS(=O)(=O)c3ccc(Cl)cc3)cc2C1=O	-8	71*	/
C[C@H](CO)N1C[C@H](C)[C@H](CN(C)Cc2ccc3c(c2)OCO3)Oc2c(NC(=O)c3nc4ccccc4s3)cccc2C1=O	-22	77*	0
COC(=O)CCCCCCC(=O)N/N=C/c1sccc1C	3	-9	1
COC(=O)C(CC#Cc1ccc2c(c1)[C@]1(C(=O)N2)[C@H](C(N)=O)[C@H]2C(=O)O[C@H](c3ccccc3)[C@H](c3ccccc3)N2[C@@H]1c1ccccc1OCCO)C(=O)OC	/	/	0
C[C@@H]1CN([C@@H](C)CO)C(=O)Cc2cc(NC(=O)Nc3ccc(F)cc3)ccc2O[C@H]1CN(C)Cc1ccc(Cl)c(Cl)c1	/	/	1
C[C@H](CO)N1C[C@H](C)[C@H](CN(C)Cc2ccccc2)Oc2ccc(NC(=O)Nc3ccc(F)cc3)cc2CC1=O	-9	-40	0
Cc1ccc(S(=O)(=O)Nc2ccc3c(c2)CC(=O)N([C@@H](C)CO)C[C@H](C)[C@H](CN(C)Cc2ccc(-c4ccccc4)cc2)O3)cc1	-32	27	0
CNC(=O)C1=C[C@@H](c2csc3ccccc23)C[C@@H](OCc2ccc(CO)cc2)O1	/	/	-1
C[C@@H]1CN([C@@H](C)CO)C(=O)c2cccc(NC(=O)Nc3ccc(C(F)(F)F)cc3)c2O[C@@H]1CN(C)C(=O)Nc1cccc2ccccc12	-59	-27	0
Cc1cc(C(=O)Nc2cccc3c2O[C@@H](CN(C)Cc2ccc(-c4ccccc4)cc2)[C@@H](C)CN([C@H](C)CO)C3=O)n(C)n1	-20	64*	-1
C[C@H](CO)N1C[C@H](C)[C@@H](CN(C)CC2CC2)OCCCC[C@H](C)Oc2ccc(NC(=O)Nc3cccc4ccccc34)cc2C1=O	/	/	1
Cc1ccccc1/C=N/NC(=O)c1ccccc1O	-28	-13	-6

Source: PubChem (Broad Institute)
